pEC50: −log10 of the molar value.
Columns and labels:
[1] = species on record: Rattus norvegicus; assay: Displacement of [3H]DTG from sigma opioid receptor in rat cerebral cortex; format: tissue-based
[2] = biological target: D(2) dopamine receptor (Homo sapiens) (UniProt P14416); assay: Displacement of radioligand from dopamine D2 receptor at 10 uM
[3] = biological target: Beta-1 adrenergic receptor (Homo sapiens) (UniProt P08588); assay: Displacement of [3H](-)CGP12177 from human recombinant beta 1 adrenergic receptor expressed in HEK293 cells at 10 uM; format: cell-based
[4] = test system: Mus musculus; assay: Anticonvulsant activity against maximal electroshock-induced seizures in po dosed CD1 mouse model treated 30 mins before electroshock application; format: functional, organism-based
In short: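 Male CD-1 mice dosed po (10 mL/kg in 5% DMSO/95% of 0.5% HPMC/1% Tween 80) 30 min before corneal electroshock at 50 mA for 0.2 s, with 1% proparacaine in each eye. Latency to hindlimb extension recorded to 0.1 s. No extension within 6 s scored as protected (latency 6 s). Reported as protected/tested (8 per group), or EC50 derived from latency scores.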

[5] = biological target: Voltage-gated potassium channel, KQT; KCNQ2(Kv7.2)/KCNQ3(Kv7.3) (Homo sapiens, UniProt O43525+O43526); assay: Activation of KCNQ2/KCNQ3 expressed in CHO cells by isotopic efflux assay; format: cell-based
In short: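 86Rb+ flux in K+-channel-expressing cells loaded by culture in 86RbCl, then washed in EBSS. Preincubated with drug (0.01-30 μM in EBSS), then efflux stimulated by submaximal KCl (generally 7-20 mM) with drug still present. Supernatant and SDS lysate counted by Cherenkov. Percent efflux normalized to high-KCl (generally 30-135 mM) maximum. EC50 from eight-point half-log curves; mean of 2-4 determinations ± SEM.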

[6] = Binding affinity to vasopressin V1 receptor at 10 uM by displacement assay
[7] = test system: Rattus norvegicus; assay: Anticonvulsant activity in po dosed Sprague-Dawley rat assessed as inhibition of pentylenetetrazole-induced seizure treated 30 mins before PTZ challenge; format: functional, organism-based
In short: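 Male Sprague-Dawley rats received compound po in 0.5% methylcellulose (1 mL/kg) 30 min before PTZ 85 mg/kg sc. Latency to tonic-clonic seizure timed from PTZ injection. No seizure within 15 min scored as protected (latency 15 min). EC50 derived from latency scores.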

[8] = biological target: T1, Glucocorticoid receptor (Homo sapiens) (UniProt P04150); assay: Binding affinity to glucocorticoid receptor at 10 uM by displacement assay
T1 sequence (whole entry): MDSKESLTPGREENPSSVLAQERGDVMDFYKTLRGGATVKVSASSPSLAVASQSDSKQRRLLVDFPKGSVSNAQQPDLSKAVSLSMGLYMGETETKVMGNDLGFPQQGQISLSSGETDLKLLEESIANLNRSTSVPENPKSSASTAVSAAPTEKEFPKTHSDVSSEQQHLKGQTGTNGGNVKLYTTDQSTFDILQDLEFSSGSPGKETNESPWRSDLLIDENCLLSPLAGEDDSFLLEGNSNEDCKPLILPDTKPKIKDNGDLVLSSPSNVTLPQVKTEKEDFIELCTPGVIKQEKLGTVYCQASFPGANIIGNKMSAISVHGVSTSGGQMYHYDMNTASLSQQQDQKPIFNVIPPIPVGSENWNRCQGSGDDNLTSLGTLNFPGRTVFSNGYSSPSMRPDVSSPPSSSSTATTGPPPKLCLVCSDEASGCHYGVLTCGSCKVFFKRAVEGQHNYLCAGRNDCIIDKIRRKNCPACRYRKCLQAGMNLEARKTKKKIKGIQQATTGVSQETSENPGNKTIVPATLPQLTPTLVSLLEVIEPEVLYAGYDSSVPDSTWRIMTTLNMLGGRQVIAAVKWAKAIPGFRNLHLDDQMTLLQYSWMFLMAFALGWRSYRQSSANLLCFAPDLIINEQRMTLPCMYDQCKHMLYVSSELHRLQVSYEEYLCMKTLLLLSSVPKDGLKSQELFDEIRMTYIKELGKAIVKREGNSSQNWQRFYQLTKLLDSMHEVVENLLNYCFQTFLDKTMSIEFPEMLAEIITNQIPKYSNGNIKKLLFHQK

[9] = biological target: T2, Adenosine receptor A1 (Homo sapiens) (UniProt P30542); assay: Displacement of [3H]CCPA from human recombinant adenosine A1 receptor expressed in CHO cells at 10 uM; format: cell-based
T2 sequence (whole entry): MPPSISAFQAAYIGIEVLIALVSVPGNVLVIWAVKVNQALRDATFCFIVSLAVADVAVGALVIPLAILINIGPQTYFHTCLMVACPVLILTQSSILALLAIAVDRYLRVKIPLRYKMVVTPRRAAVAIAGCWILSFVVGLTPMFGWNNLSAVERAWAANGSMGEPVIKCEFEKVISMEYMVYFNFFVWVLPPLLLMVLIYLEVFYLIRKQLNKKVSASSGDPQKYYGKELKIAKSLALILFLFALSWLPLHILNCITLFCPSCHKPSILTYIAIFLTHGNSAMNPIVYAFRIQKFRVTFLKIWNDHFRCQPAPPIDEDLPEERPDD

[10] = biological target: Sodium-dependent dopamine transporter (Homo sapiens) (UniProt Q01959); assay: Binding affinity to DAT at 10 uM by displacement assay
[11] = biological target: Sodium-dependent serotonin transporter (Homo sapiens) (UniProt P31645); assay: Binding affinity to SERT at 10 uM by displacement assay
[12] = biological target: T3, Type-1 angiotensin II receptor (Homo sapiens) (UniProt P30556); assay: Displacement of [125I][Sar1,Ile8]-AT2 from human recombinant AT1 angiotensin receptor expressed in HEK293 cells at 10 uM; format: cell-based
T3 sequence (whole entry): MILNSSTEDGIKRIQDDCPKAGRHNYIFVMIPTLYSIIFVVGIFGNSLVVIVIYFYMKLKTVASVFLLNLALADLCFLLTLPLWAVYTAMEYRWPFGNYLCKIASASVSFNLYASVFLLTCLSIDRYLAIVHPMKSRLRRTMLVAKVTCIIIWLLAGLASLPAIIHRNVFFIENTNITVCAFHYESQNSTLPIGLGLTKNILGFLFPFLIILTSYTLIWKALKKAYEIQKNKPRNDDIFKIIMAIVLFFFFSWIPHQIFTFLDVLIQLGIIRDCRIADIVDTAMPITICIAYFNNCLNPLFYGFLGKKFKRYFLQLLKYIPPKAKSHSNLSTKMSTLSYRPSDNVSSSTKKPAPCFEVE

[13] = biological target: Adenosine receptor A2a (Homo sapiens) (UniProt P29274); assay: Displacement of [3H]CGS21680 from human recombinant adenosine A2A receptor expressed in HEK293 cells at 10 uM; format: cell-based
[14] = biological target: Sodium-dependent noradrenaline transporter (Homo sapiens) (UniProt P23975); assay: Binding affinity to NET at 10 uM by displacement assay
[15] = biological target: Histamine H1 receptor (Homo sapiens) (UniProt P35367); assay: Displacement of radioligand from histamine H1 receptor at 10 uM
Sequence of Histamine H1 receptor (Homo sapiens) (P35367 whole entry): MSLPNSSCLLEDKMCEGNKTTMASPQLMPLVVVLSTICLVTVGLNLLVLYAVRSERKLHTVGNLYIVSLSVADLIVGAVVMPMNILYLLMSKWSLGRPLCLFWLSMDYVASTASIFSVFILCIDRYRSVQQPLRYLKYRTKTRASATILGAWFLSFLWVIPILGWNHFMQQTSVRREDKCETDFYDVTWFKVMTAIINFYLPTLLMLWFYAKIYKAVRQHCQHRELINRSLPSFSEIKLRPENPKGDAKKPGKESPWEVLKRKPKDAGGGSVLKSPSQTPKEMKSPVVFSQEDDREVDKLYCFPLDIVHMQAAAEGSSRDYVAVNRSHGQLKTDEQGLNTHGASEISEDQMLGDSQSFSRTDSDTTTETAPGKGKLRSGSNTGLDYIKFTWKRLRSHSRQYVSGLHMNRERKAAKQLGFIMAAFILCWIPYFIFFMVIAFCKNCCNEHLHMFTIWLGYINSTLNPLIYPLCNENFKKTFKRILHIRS

Sequence of Adenosine receptor A2a (Homo sapiens) (P29274 whole entry): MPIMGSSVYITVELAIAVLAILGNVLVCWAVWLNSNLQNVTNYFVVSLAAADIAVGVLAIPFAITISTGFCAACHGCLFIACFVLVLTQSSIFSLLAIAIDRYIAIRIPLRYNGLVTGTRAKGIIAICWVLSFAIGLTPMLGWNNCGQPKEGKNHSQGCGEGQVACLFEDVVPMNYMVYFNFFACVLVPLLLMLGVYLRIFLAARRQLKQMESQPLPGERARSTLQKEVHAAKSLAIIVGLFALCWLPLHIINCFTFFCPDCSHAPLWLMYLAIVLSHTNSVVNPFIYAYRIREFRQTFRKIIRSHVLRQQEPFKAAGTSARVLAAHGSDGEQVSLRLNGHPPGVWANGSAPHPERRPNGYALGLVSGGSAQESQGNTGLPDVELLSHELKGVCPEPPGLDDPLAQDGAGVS
Sequence of Voltage-gated potassium channel, KQT; KCNQ2(Kv7.2)/KCNQ3(Kv7.3) (O43526 whole entry): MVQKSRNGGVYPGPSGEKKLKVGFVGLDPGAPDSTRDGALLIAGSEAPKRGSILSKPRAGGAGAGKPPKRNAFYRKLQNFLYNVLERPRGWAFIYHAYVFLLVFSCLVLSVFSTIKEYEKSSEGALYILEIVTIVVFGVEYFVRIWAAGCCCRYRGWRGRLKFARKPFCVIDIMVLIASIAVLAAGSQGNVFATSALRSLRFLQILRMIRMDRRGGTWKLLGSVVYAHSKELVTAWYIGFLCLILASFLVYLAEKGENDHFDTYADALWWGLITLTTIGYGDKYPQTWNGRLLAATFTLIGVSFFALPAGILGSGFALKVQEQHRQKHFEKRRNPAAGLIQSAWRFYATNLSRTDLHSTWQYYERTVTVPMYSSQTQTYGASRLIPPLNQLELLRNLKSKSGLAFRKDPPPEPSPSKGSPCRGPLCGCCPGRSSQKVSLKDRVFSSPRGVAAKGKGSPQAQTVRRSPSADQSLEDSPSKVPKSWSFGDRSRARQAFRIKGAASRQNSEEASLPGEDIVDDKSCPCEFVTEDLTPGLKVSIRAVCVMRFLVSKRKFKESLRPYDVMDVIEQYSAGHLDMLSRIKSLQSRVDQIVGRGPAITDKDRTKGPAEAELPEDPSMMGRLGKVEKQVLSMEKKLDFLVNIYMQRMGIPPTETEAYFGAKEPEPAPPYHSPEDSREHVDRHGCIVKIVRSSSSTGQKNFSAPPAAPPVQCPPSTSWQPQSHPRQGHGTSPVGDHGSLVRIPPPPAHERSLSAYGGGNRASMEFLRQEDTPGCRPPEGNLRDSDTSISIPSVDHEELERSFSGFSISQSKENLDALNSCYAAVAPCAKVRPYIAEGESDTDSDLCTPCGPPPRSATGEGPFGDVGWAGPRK
Sequence of Voltage-gated potassium channel, KQT; KCNQ2(Kv7.2)/KCNQ3(Kv7.3) (O43525 whole entry): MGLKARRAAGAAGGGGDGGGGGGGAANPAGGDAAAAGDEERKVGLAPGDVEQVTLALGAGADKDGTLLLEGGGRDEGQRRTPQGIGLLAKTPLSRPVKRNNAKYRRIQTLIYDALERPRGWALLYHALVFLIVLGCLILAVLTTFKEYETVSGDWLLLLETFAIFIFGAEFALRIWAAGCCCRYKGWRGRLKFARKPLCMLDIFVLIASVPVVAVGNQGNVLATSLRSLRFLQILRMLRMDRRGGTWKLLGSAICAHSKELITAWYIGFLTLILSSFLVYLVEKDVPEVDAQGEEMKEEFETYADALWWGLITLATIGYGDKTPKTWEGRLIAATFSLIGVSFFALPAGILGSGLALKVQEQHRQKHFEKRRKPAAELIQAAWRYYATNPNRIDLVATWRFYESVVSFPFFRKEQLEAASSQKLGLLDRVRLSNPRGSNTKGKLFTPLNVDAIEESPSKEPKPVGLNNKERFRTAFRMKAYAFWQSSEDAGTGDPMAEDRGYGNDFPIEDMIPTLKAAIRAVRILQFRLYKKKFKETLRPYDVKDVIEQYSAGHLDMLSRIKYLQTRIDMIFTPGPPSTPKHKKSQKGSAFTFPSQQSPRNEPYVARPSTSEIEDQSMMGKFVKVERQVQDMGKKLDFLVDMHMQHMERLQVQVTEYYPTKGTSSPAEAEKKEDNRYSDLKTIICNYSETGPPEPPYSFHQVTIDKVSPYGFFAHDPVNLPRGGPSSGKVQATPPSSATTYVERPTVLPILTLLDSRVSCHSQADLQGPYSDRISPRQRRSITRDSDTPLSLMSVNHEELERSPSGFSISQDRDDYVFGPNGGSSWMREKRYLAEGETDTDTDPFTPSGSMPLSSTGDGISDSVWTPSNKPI
Sequence of Sodium-dependent serotonin transporter (Homo sapiens) (P31645 whole entry, looked up): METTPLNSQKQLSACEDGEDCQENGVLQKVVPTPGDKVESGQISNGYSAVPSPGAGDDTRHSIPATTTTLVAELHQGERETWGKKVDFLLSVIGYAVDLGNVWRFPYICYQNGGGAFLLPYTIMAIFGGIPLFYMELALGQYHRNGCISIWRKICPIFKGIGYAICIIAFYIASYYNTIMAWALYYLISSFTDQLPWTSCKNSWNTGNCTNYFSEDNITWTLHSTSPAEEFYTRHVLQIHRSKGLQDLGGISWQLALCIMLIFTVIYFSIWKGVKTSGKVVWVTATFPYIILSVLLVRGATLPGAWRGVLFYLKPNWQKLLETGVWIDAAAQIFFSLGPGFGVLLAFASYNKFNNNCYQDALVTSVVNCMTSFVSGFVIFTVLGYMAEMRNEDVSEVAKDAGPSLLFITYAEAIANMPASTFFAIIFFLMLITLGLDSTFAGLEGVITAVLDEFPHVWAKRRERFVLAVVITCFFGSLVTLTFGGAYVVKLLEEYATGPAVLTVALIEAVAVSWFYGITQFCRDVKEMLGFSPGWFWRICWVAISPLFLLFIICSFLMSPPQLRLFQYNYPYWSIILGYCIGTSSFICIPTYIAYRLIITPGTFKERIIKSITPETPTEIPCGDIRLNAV
Sequence of Sodium-dependent dopamine transporter (Homo sapiens) (Q01959 whole entry): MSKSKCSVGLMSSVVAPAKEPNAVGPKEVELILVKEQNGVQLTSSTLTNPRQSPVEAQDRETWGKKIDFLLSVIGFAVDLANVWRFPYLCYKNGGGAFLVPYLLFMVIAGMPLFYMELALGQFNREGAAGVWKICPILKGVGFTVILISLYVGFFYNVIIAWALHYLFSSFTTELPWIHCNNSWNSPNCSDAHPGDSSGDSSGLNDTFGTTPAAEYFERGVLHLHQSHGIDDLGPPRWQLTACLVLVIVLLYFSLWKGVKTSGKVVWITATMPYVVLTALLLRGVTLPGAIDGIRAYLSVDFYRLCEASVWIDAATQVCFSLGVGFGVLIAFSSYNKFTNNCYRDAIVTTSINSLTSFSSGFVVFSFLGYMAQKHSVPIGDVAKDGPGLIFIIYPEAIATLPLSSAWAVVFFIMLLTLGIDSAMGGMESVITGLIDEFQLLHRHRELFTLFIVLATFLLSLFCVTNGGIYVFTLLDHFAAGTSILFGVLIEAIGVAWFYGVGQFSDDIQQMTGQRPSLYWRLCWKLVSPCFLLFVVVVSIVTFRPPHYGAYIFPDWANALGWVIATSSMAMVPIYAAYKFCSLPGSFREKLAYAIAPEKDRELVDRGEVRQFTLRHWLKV
Sequence of D(2) dopamine receptor (Homo sapiens) (P14416 whole entry): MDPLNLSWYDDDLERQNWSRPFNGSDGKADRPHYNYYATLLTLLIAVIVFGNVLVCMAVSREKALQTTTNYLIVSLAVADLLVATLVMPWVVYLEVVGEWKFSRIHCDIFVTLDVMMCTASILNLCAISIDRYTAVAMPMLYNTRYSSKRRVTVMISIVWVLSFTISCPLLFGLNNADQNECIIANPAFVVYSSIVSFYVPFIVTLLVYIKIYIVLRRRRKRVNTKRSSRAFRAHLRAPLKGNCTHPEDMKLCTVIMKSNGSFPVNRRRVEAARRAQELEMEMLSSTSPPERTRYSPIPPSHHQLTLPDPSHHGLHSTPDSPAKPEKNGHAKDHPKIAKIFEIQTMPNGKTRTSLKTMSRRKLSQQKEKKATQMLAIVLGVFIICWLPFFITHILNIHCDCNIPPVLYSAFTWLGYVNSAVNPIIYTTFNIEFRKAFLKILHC
Sequence of Beta-1 adrenergic receptor (Homo sapiens) (P08588 whole entry, looked up): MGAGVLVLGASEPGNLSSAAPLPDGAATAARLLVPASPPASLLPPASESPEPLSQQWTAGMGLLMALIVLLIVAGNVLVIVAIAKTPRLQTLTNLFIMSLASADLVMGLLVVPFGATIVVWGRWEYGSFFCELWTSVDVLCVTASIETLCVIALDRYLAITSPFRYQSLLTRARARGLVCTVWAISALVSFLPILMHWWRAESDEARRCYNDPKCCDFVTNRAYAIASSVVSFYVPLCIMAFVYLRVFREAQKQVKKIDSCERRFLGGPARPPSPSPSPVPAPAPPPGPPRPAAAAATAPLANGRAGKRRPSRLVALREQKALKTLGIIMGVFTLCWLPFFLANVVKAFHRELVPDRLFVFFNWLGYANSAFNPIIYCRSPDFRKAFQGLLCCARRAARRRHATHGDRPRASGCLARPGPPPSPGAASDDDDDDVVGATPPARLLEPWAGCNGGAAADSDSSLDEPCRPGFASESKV

Row | Activity [1] | Activity [2] | Activity [3] | pEC50 [5] | Activity [6] | Activity [8] | Activity [9] | Activity [10] | Activity [11] | Activity [12] | Activity [13] | Activity [14] | Activity [15] | SMILES | EC50 [4] | EC50 [7]
1 | 0% | 0% | 0% | 7.36 | 22% | 14% | 0% | 21% | 50% | 18% | 12% | 34% | 0% | Cn1/c(=N/NC(=O)CC2CCCC2)sc2cc(OC(F)(F)F)ccc21 | < 10 mg/kg | 7.5 mg/kg
2 | 0% | 0% | 0% | 7.31 | 12% | 0% | 0% | 0% | 20% | 0% | 0% | 14% | 22% | Cn1/c(=N/NC(=O)CC(C)(C)C)sc2cc(OC(F)(F)F)ccc21 | 4.4 mg/kg | 3.8 mg/kg
3 | 19% | 0% | 11% | 7.02 | 0% | 0% | 11% | 0% | 16% | 14% | 10% | 43% | 0% | CC(C)OC(=O)N/N=c1\sc2cc(OC(F)(F)F)ccc2n1C | 8.8 mg/kg | 2.6 mg/kg

— ChEMBL document CHEMBL1157731, “Novel KCNQ2/Q3 agonists as potential therapeutics for epilepsy and neuropathic pain” (J Med Chem, 2010)
